Measured values taken from ChEMBL document CHEMBL4177770, “Discovery of MK-6169, a Potent Pan-Genotype Hepatitis C Virus NS5A Inhibitor with Optimized Activity against Common Resistance-Associated Substitutions” (J Med Chem, 2018).
Where a chain is given by its changes, count along the chain named.

What was measured:
[1] = Half life in Wistar Han rat at 2 mg/kg, iv by LC/MS method; type: ADME, organism-based; details: in vivo
Summary of the method: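 Male Wistar Han rats, two per group, dosed IV at 2 mg/kg in 60% PEG200. Plasma was obtained by centrifuging the blood, and compound concentrations were measured by LC/MS.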

[2] = Drug level in Wistar Han rat at 10 mg/kg, po measured at 24 hrs by LC/MS method; type: ADME, organism-based; details: in vivo, read-out: Drug uptake
Summary of the method: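 Male Wistar Han rats, two per dosing group, dosed orally at 10 mg/kg in 10% TWEEN. Plasma was separated from collected blood by centrifugation and analysed by LC/MS.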

[3] = biological target: T1, Nonstructural protein 5A (Hepatitis C virus) (UniProt Q5L478); assay: Inhibition of NS5A K24R mutant in HCV genotype 1a infected in HuH7 replicon cells assessed as decrease in viral replication after 3 days by RT-PCR method; type: cell-based; details: Hepatitis C virus subtype 1a
T1 sequence (whole entry): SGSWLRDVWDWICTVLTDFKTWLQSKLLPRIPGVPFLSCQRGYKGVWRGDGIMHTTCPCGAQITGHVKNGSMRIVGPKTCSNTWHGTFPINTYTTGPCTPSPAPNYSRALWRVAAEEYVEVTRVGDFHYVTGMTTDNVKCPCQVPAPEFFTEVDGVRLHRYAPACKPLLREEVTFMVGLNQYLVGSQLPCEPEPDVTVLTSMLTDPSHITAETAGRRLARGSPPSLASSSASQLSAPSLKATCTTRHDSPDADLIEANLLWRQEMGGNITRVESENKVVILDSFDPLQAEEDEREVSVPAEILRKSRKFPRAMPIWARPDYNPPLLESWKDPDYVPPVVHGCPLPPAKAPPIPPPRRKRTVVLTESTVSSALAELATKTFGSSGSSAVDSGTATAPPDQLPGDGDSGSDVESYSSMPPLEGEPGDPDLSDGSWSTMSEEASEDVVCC

[4] = system: NS3 (Hepatitis C virus), A3EZJ3 [R155K]; assay: Inhibition of NS3 R155K mutant in HCV genotype 1a infected in HuH7 replicon cells assessed as decrease in viral replication after 3 days by RT-PCR method; type: cell-based; details: Hepatitis C virus subtype 1a
[5] = biological target: T1, Nonstructural protein 5A (Hepatitis C virus); assay: Inhibition of NS5A R81S mutant in HCV genotype 1a infected in HuH7 replicon cells assessed as decrease in viral replication after 3 days by RT-PCR method; type: cell-based; details: Hepatitis C virus subtype 1a
[6] = system: NS3 (Hepatitis C virus), A3EZJ3 [A156T]; assay: Inhibition of NS3 A156T mutant in HCV genotype 1b infected in HuH7 replicon cells assessed as decrease in viral replication after 3 days by RT-PCR method; type: cell-based; details: Hepatitis C virus subtype 1b
[7] = biological target: T1, Nonstructural protein 5A (Hepatitis C virus); assay: Inhibition of NS5A L31I mutant in HCV genotype 1b infected in HuH7 replicon cells assessed as decrease in viral replication after 3 days by RT-PCR method; type: cell-based; details: Hepatitis C virus subtype 1b
[8] = biological target: T1, Nonstructural protein 5A (Hepatitis C virus); assay: Inhibition of NS5A in HCV genotype 2a infected in HuH7 replicon cells assessed as decrease in viral replication after 3 days by RT-PCR method; type: cell-based; details: Hepatitis C virus subtype 2a
[9] = biological target: T1, Nonstructural protein 5A (Hepatitis C virus); assay: Inhibition of NS5A F28L mutant in HCV genotype 2a infected in HuH7 replicon cells assessed as decrease in viral replication after 3 days by RT-PCR method; type: cell-based; details: Hepatitis C virus subtype 2a
[10] = Resistance ratio of EC90 for NS5A A92T mutant in HCV genotype 1b infected in HuH7 replicon cells to EC90 for NS5A in HCV genotype 1a infected in HuH7 replicon cells; type: cell-based
[11] = Resistance ratio of EC90 for NS5A L31M mutant in HCV genotype 1b infected in HuH7 replicon cells to EC90 for NS5A in HCV genotype 1a infected in HuH7 replicon cells; type: cell-based
[12] = Resistance ratio of EC90 for NS5A L31V mutant in HCV genotype 1b infected in HuH7 replicon cells to EC90 for NS5A in HCV genotype 1a infected in HuH7 replicon cells; type: cell-based
[13] = Resistance ratio of EC90 for NS5A F28Y mutant in HCV genotype 2a infected in HuH7 replicon cells to EC90 for NS5A in HCV genotype 1a infected in HuH7 replicon cells; type: cell-based
[14] = Resistance ratio of EC90 for NS5A L31M mutant in HCV genotype 2a infected in HuH7 replicon cells to EC90 for NS5A in HCV genotype 1a infected in HuH7 replicon cells; type: cell-based
[15] = biological target: T1, Nonstructural protein 5A (Hepatitis C virus); assay: Inhibition of NS5A M31V mutant in HCV genotype 2b infected in HuH7 replicon cells assessed as decrease in viral replication after 3 days by RT-PCR method; type: cell-based; details: Hepatitis C virus subtype 2b
[16] = system: T2, Nonstructural protein 5A (Hepatitis C virus), Q5L478 [Y93H]; assay: Inhibition of NS5A Y93H mutant in HCV genotype 3a infected in HuH7 replicon cells assessed as decrease in viral replication after 3 days by RT-PCR method; type: cell-based; details: Hepatitis C virus subtype 3a
T2 sequence (whole entry): T1 sequence (whole entry) with Y93H

[17] = Resistance ratio of EC90 for NS5A Y93H mutant in HCV genotype 3a infected in HuH7 replicon cells to EC90 for NS5A in HCV genotype 1a infected in HuH7 replicon cells; type: cell-based
[18] = Resistance ratio of EC90 for NS5A in HCV genotype 4a infected in HuH7 replicon cells to EC90 for NS5A in HCV genotype 1a infected in HuH7 replicon cells; type: cell-based
[19] = Resistance ratio of EC90 for NS5A P32L mutant in HCV genotype 4a infected in HuH7 replicon cells to EC90 for NS5A in HCV genotype 1a infected in HuH7 replicon cells; type: cell-based

Structure (SMILES): COC(=O)N[C@H](C(=O)N1CCC[C@H]1c1ncc(-c2cc(F)c3c(c2)O[C@@H](c2ccc(C4CC4)s2)n2c-3cc3cc(-c4cnc([C@@H]5CCCN5C(=O)[C@@H](NC(=O)OC)[C@@H]5CCOC(C)(C)C5)[nH]4)ccc32)[nH]1)C(C)C
- half-life [1]: 5.4 h
- concentration at 24 h [2]: 3 to 11 nM
- EC90 [3]: 0.34 pM
- EC90 [4]: 1.9 pM
- EC90 [5]: 0.33 pM
- EC90 [6]: 4 pM
- EC90 [7]: 21 pM
- EC90 [8]: 2.7 pM
- EC90 [9]: 0.5 pM
- Ratio [10]: 1
- Ratio [11]: < 1
- Ratio [12]: 1
- Ratio [13]: 16
- Ratio [14]: 6
- EC90 [15]: 19 pM
- EC90 [16]: 2400 pM
- Ratio [17]: 571
- Ratio [18]: 2
- Ratio [19]: 1
